Compound activity from PubChem.
Hits are enriched below; roughly 3.3% of the tested compounds scored in any of these assays.
Arrestin-AP2 inh = inhibitors of beta-arrestin/AP2 binding, primary screen, biochemical, GPCR trafficking, flow cytometry; beta-arrestin 1 C-terminal peptide binding to AP2 beta2-adaptin appendage (human); FITC-arrestin peptide / GST-AP2 beads; AP2 beta2 appendage carries R879A mutation; inhibition, % at 10 µM; actives 0.31% (n = 340,000); AID 504490, 2011;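 active = inhibition above a set limit, near 3 SD of compounds lacking own fluorescence, cut at about 54% in these data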
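test system = AP2 appendage R879A on GSH beads | buffer or medium = PBS plus Tween 20 (0.05%) and BSA (0.1%) | incubation = 12 min plus 1 h, RT | detection = bead flow cytometry, FITC channel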
Hep lipid drop = inhibitors of hepatocyte lipid droplet formation, primary screen, imaging, high-throughput imaging, BODIPY stain | AML12 mouse hepatocytes, oleate lipid droplets | inhibition, % at 6.5 µM | actives 0.4% (n = 240,000);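 active = lipid droplet intensity inhibited by at least 50%, with more than 500 cells counted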
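Material: mouse AML12 hepatocyte cell line, fixed after treatment; Timing: compound with oleate, overnight; Technique: high-content imaging of BODIPY-stained droplets and DAPI nuclei; Probe or stimulus: oleate, 100 µM final; Dosing: compound at 6.5 µM only.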
PfM18AAP inh = PfM18AAP inhibitors, malaria aminopeptidase, primary screen, biochemical, QFRET, recombinant enzyme; M18 aspartyl aminopeptidase (Plasmodium falciparum 3D7); H-Glu-NHMec fluorogenic cleavage; inhibition, % at 7.35 µM; actives 1.2% (n = 290,000); AID 1822, 2009;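 active = inhibition above the campaign mean inhibition over all tested compounds plus 3 SD, cut at about 28% in these data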
m5-HT2A agonist = mouse Htr2a agonists via beta-arrestin recruitment, primary screen, cell-based, luminescence | actives 0.66% (n = 360,000) | activation, % at 7.6 µM | 5-hydroxytryptamine receptor 2A (Mus musculus), P35363 | CHO-K1 mHTR2A beta-arrestin complementation; percent of 30 µM serotonin response;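 active = activation above a run cutoff, the mean activation of all tested compounds plus 3 SD, cut at about 14% in these data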
sPLA2-III inh = human group III sPLA2 inhibitors, primary screen, biochemical, QFRET, BODIPY PC-A2 liposome substrate; QFRET BODIPY PC-A2 liposome hydrolysis, fluorescence; inhibition, % at 12.2 µM; Group 3 secretory phospholipase A2 (Homo sapiens), Q9NZ20; actives 0.56% (n = 370,000);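 active = inhibition above mean plus 3 SD of compounds lying within the high and low control bounds, cut at about 19% in these data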
NRP1-CendR mod = modulators of CendR peptide binding to NRP-1, primary screen, biochemical, fluorescence polarization, uHTS; FAM-RPARPAR peptide binding to NRP-1; inhibition, % at 25 µM; actives 0.85% (n = 360,000); AID 602438, 2012; Neuropilin-1 (Homo sapiens), O14786;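 active = inhibition or corrected inhibition above about 18%, plus a signal ratio from 0.5 to 1.5, limit read from the data, passing the limit was not always enough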
Target sequence (O14786 whole entry, looked up): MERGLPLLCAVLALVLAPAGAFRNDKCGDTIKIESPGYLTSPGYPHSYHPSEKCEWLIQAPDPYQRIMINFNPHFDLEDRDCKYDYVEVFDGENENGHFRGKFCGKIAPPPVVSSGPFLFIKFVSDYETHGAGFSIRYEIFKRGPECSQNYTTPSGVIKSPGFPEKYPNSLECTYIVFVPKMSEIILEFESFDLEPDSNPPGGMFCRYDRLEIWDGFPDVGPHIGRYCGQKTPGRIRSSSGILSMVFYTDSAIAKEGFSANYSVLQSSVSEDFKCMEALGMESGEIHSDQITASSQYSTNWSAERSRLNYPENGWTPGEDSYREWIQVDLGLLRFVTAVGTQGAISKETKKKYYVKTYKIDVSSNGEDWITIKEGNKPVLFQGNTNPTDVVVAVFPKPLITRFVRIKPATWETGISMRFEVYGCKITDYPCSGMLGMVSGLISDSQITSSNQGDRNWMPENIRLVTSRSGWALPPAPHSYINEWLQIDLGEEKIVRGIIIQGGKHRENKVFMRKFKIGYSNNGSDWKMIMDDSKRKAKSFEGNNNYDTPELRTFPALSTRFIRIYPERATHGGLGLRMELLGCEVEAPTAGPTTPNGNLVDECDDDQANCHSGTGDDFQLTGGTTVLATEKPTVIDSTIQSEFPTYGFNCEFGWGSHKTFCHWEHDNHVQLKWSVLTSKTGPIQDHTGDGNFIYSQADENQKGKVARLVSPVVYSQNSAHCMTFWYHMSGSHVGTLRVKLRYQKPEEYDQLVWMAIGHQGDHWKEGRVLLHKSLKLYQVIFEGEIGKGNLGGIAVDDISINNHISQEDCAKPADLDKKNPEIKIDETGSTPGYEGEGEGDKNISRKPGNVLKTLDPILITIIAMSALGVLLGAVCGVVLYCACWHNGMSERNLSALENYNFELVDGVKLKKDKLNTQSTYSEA
MOR ag counter = OPRM1 agonists via beta-arrestin recruitment, confirmation, counter-screen for mouse HTR2A agonist project, cell-based, luminescence, single concentration. shares compounds with m5-HT2A agonist. U2OS OPRM1 beta-arrestin PathHunter; DMSO 0%, DAMGO 9.3 µM 100%. activation, % at 9.3 µM. actives 5.3% (n = 2,300). AID 624380, 2012;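 active = mean activation above the mean of DMSO-only wells plus 3 SD, cut at about 0.5% in these data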
HTR2A ag conf = mouse HTR2A agonists, beta-arrestin recruitment, confirmation, cell-based, luminescence, CHO-K1 PathHunter, triplicate; activation, % at 7.6 µM; shares compounds with m5-HT2A agonist; actives 19% (n = 2,300); DMSO 0%, 30 µM serotonin 100%; AID 624381, 2012;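 active = mean activation across triplicates above the hit threshold derived in the original primary screen, cut at about 15% in these data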
Each line names hits and unclear results; the compound was inactive in the other large screens (follow-up assays come after a bar, where shown).

COC(=O)[C@]12C[C@H](CC(=O)N3CCN(C(=O)c4ccco4)CC3)C(=O)N(CCC3=CCCCC3)C1=C[C@H](C(C)C)O[C@@H]2C1CC1	none (no result: Arrestin-AP2 inh, Hep lipid drop, PfM18AAP inh, m5-HT2A agonist, NRP1-CendR mod)
CCn1c(SCC(=O)N2CCCCCC2)nc2c(c1=O)SCC2	none
CC(NC(=O)Nc1nnc(C(F)(F)F)s1)(C(F)(F)F)C(F)(F)F	m5-HT2A agonist 16.1 (no result: Hep lipid drop) | MOR ag counter inactive | HTR2A ag conf inactive
Cc1c(C(=O)N2CCN(Cc3ccc4c(c3)OCO4)CC2)sc2ncnc(N3CCN(c4ccccc4F)CC3)c12	m5-HT2A agonist 25 | MOR ag counter inactive | HTR2A ag conf 36
CCOC(=O)CN1C(=O)N[C@@H](c2cccc(C(F)(F)F)c2)[C@H](C(C)=O)[C@H]1C	m5-HT2A agonist 18.4 (no result: Hep lipid drop, PfM18AAP inh) | MOR ag counter inactive | HTR2A ag conf inactive
COc1ccc(C)cc1S(=O)(=O)N(C)CC(=O)NCc1ccco1	m5-HT2A agonist 15.9 | MOR ag counter inactive | HTR2A ag conf inactive
Cc1cc2c3c(c1C)C1(C(=O)N3C(C)(C)CC2C)C(C#N)=C(N)Oc2cc(O)ccc21 (configuration not stated)	m5-HT2A agonist 25.0 | MOR ag counter inactive | HTR2A ag conf inactive
CC(=O)N1CCc2cc(C(=O)CN3CCN(c4cccc(Cl)c4)CC3)ccc21	m5-HT2A agonist 25 (no result: Hep lipid drop) | MOR ag counter inactive | HTR2A ag conf 90
O=S(=O)(NCCSc1ccccc1)c1cccs1	m5-HT2A agonist 15 | MOR ag counter inactive | HTR2A ag conf inactive
CCN(CC(=O)Nc1c(F)cccc1F)C(=O)CN1C(=O)NC2(CCCC2)C1=O	none (no result: Hep lipid drop, PfM18AAP inh)
CCCN[C@H]1CCc2nc(N)sc2C1	m5-HT2A agonist 59.9 (no result: Hep lipid drop, PfM18AAP inh) | MOR ag counter inactive | HTR2A ag conf 142.1
CCn1cc(C(=O)N2CCN(c3ccccc3F)CC2)c(=O)c2ccc(C)nc21	m5-HT2A agonist 15 | MOR ag counter inactive | HTR2A ag conf inactive
O=C(O)/C=C\C(=O)Nc1ccc(N2CCN(c3ccc(Cl)c(Cl)c3)CC2)cc1	m5-HT2A agonist 35 | MOR ag counter inactive | HTR2A ag conf inactive
CCC(=O)N1c2ccc(S(=O)(=O)N3CCCC3)cc2CC1C (configuration not stated)	m5-HT2A agonist 15 | MOR ag counter inactive | HTR2A ag conf inactive
COCCN(CC(=O)Nc1cccc(C)c1C)C(=O)c1oc2c(Cl)cccc2c1C	none (no result: Hep lipid drop, PfM18AAP inh)
CC(=O)Oc1ccc(-c2ccc(C(=O)O)cc2)cc1	none
CCOC1=C2[C@@H](CN(S(=O)(=O)c3ccc(C)cc3)[C@H]2c2cccc3ccccc23)[C@H]2C(=O)N(c3ccccc3)C(=O)[C@H]2C1	none (no result: Arrestin-AP2 inh, Hep lipid drop, PfM18AAP inh)
COc1ccccc1C(=O)COC(=O)c1cc(S(=O)(=O)N2CCCCC2)ccc1N1CCOCC1	m5-HT2A agonist 17.5 (no result: Hep lipid drop, PfM18AAP inh) | MOR ag counter inactive | HTR2A ag conf inactive
CCCN1C(=O)c2n[nH]c(C)c2C1c1ccc(Br)cc1 (configuration not stated)	none (no result: Arrestin-AP2 inh, Hep lipid drop, PfM18AAP inh, m5-HT2A agonist, NRP1-CendR mod)
COc1ccc([C@H]2OC(=O)C[C@H]2C(=O)N2CCCC2)cc1OC	none (no result: Arrestin-AP2 inh, Hep lipid drop, PfM18AAP inh, m5-HT2A agonist, NRP1-CendR mod)
CC(C)[C@@H]1CC[C@@H](C)C[C@H]1OC[B-](F)(F)F	none (no result: Arrestin-AP2 inh, Hep lipid drop, PfM18AAP inh, m5-HT2A agonist, NRP1-CendR mod)
Cc1ccc(CN2CCCCC(NC(=O)c3cccc(F)c3)C2=O)cc1 (configuration not stated)	none (no result: Arrestin-AP2 inh, Hep lipid drop, PfM18AAP inh, m5-HT2A agonist, NRP1-CendR mod)
S=c1[nH]nc2ccccn12	m5-HT2A agonist 20.9 (no result: Hep lipid drop, PfM18AAP inh) | MOR ag counter inactive | HTR2A ag conf inactive
O=C(NC(=S)N1CCCCCC1)c1ccccc1	none
O=C(C1CCC(CNc2c(N3CCCCC3)c(=O)c2=O)CC1)N1CCCCC1 (configuration not stated)	m5-HT2A agonist 18.7 (no result: Hep lipid drop, PfM18AAP inh) | MOR ag counter inactive | HTR2A ag conf inactive
CCCCC(=O)Nc1cc2nn(-c3ccc(OC)cc3)nc2cc1C	m5-HT2A agonist 15.0 (no result: Hep lipid drop) | MOR ag counter inactive | HTR2A ag conf inactive
CC(=O)NC1=C(N(C)C2CCS(=O)(=O)C2)C(=O)c2ccccc2C1=O (configuration not stated)	none
C[C@H](CO)N1C[C@H](C)[C@H](CN(C)Cc2ccc(-c3ccccc3)cc2)Oc2ccc(NS(=O)(=O)c3ccccc3)cc2CC1=O	m5-HT2A agonist 16 (no result: Hep lipid drop, PfM18AAP inh, sPLA2-III inh) | MOR ag counter inactive | HTR2A ag conf 28
C[C@@H]1ON(C)[C@H]2C[C@H]3c4cc(Br)ccc4CCN3C[C@@H]12	none (no result: Arrestin-AP2 inh, Hep lipid drop, PfM18AAP inh, m5-HT2A agonist, NRP1-CendR mod)
CCCCc1ccc(NC(=O)CC(C)(C)C)cc1	none (no result: Hep lipid drop)
CS(=O)(=O)N1CCC(C(=O)NCC2COc3ccccc3O2)CC1 (configuration not stated)	none (no result: Arrestin-AP2 inh, Hep lipid drop, PfM18AAP inh, m5-HT2A agonist, NRP1-CendR mod)
CC(C)C[C@H](NC(=O)N1CCn2c1nc1ccccc12)C(=O)NCc1ccccc1	m5-HT2A agonist 15.4 | HTR2A ag conf inactive
O=C(N[C@@H](Cc1cccnc1)C(=O)N1CCC[C@H]1C(=O)NCCc1ccccc1Cl)c1cccs1	none (no result: Arrestin-AP2 inh, Hep lipid drop, PfM18AAP inh, m5-HT2A agonist, NRP1-CendR mod)
CCN(CC)S(=O)(=O)c1ccc(NC2=NS(=O)(=O)c3ccccc32)cc1	none
COc1ccccc1NC(=O)Nc1nc(CC(=O)N2CCN(c3ccccc3F)CC2)cs1	m5-HT2A agonist 15 (no result: Hep lipid drop, PfM18AAP inh) | MOR ag counter inactive | HTR2A ag conf inactive
COc1ccccc1Nc1nc(N)nc(CSc2nncn2C)n1	m5-HT2A agonist 14.8 | MOR ag counter inactive | HTR2A ag conf inactive
CCOC(=O)[C@@]12CCCC3=C1N(CCC3)C(=O)[C@H]2CC(=O)NCC12CC3CC(CC(C3)C1)C2	none (no result: Arrestin-AP2 inh, Hep lipid drop, PfM18AAP inh, m5-HT2A agonist, NRP1-CendR mod)
COc1ccccc1CNC(=O)C1CCC(CNS(=O)(=O)c2ccc(F)cc2)CC1 (configuration not stated)	m5-HT2A agonist 20.9 | MOR ag counter inactive | HTR2A ag conf inactive
Cc1ccc(S(=O)(=O)N2CCN(C(=O)Cc3c(F)cccc3Cl)CC2)cc1	none (no result: Hep lipid drop, PfM18AAP inh)
O=C(NC1CCCC1)c1cc2c(=O)n3ccccc3nc2s1	none (no result: Hep lipid drop, PfM18AAP inh)
C/C=C/c1ccc([C@H]2[C@@H](CN(CC(C)C)S(=O)(=O)c3ccccc3[N+](=O)[O-])N(C(=O)Nc3cccc(OC)c3)[C@H]2CO)cc1	none (no result: Arrestin-AP2 inh, Hep lipid drop, PfM18AAP inh, m5-HT2A agonist, NRP1-CendR mod)
